Experimental data taken from ChEMBL document CHEMBL3734701, “Synthesis and antibacterial activity of 4″-O-(trans-β-arylacrylamido)carbamoyl azithromycin analogs” (2015).
≈ marks a conversion by molar mass, not a printed value.

How the values were obtained:
Type in all cases: functional
Staphylococcus aureus [1] = test: Antibacterial activity against methicillin-susceptible Staphylococcus aureus ATCC 29213 by broth microdilution method
Method in brief: (§1)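 MICs measured in vitro by broth microdilution following NCCL recommendations, against a Gram-positive panel of sensitive and resistant strains. Azithromycin and clarithromycin were tested alongside as references.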

Staphylococcus aureus [2] = test: Antibacterial activity against clinically isolated penicillin-resistant Staphylococcus aureus by broth microdilution method
Method in brief: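 Clinical penicillin-resistant S. aureus isolate, not further characterized, tested in a Gram-positive panel. MIC was measured by broth microdilution following NCCL recommendations, with azithromycin and clarithromycin as references.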

Streptococcus pneumoniae [3] = test: Antibacterial activity against erythromycin-resistant Streptococcus pneumoniae B1 expressing ermB gene by broth microdilution method; method in brief: as §1
Streptococcus pyogenes [4] = test: Antibacterial activity against clinically isolated erythromycin-resistant Streptococcus pyogenes R2 by broth microdilution method; method in brief: as §1
Staphylococcus aureus [5] = test: Antibacterial activity against erythromycin-susceptible Staphylococcus aureus ATCC 25923 by broth microdilution method
Method in brief: (§2)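 Broth microdilution MIC following the NCCL-recommended method. Panel of sensitive and resistant Gram-positive strains: S. pyogenes S2 (erythromycin-susceptible clinical isolate), S. aureus ATCC25923 and S. pneumoniae ATCC49619 (erythromycin-susceptible). Azithromycin and clarithromycin were run alongside as references.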

Streptococcus pneumoniae [6] = test: Antibacterial activity against erythromycin-susceptible Streptococcus pneumoniae ATCC 49619 by broth microdilution method; method in brief: as §2
Streptococcus pyogenes [7] = test: Antibacterial activity against clinically isolated erythromycin-susceptible Streptococcus pyogenes S2 by broth microdilution method; method in brief: as §2
Streptococcus pneumoniae [8] = test: Antibacterial activity against erythromycin-resistant Streptococcus pneumoniae A22072 expressing mefA gene by broth microdilution method; method in brief: as §1
Streptococcus pneumoniae [9] = test: Antibacterial activity against erythromycin-resistant Streptococcus pneumoniae AB11 expressing ermB and mefA genes by broth microdilution method; method in brief: as §1

Compound	MIC (Staphylococcus aureus [1]) [µg/mL]	MIC (Staphylococcus aureus [2]) [µg/mL]	MIC (Streptococcus pneumoniae [3]) [µg/mL]	MIC (Streptococcus pyogenes [4]) [µg/mL]	MIC (Staphylococcus aureus [5]) [µg/mL]	MIC (Streptococcus pneumoniae [6]) [µg/mL]	MIC (Streptococcus pyogenes [7]) [µg/mL]	MIC (Streptococcus pneumoniae [8]) [µg/mL]	MIC (Streptococcus pneumoniae [9]) [µg/mL]
CC[C@H]1OC(=O)[C@@H](C)[C@H](O[C@@H]2C[C@](C)(OC)[C@H](OC(=O)NNC(=O)/C=C/c3ccc([N+](=O)[O-])cc3)[C@@H](C)O2)[C@H](C)[C@H](O[C@H]2O[C@@H](C)C[C@@H](N(C)C)[C@@H]2O)[C@@](C)(O)C[C@H](C)CN(C)[C@@H](C)[C@H](OC(=O)NCc2ccc(OC)cc2)[C@@]1(C)O	8 (≈ 6.98 µM)	8 (≈ 6.98 µM)	2 (≈ 1.75 µM)	32 (≈ 27.9 µM)	4 (≈ 3.49 µM)	1 (≈ 0.873 µM)	0.25 (≈ 0.218 µM)	0.5 (≈ 0.437 µM)	8 (≈ 6.98 µM)
CC[C@@H]1OC(=O)[C@H](C)[C@@H](O[C@@H]2C[C@](C)(OC)[C@H](O)[C@@H](C)O2)[C@@H](C)[C@@H](O[C@@H]2O[C@H](C)C[C@H](N(C)C)[C@H]2O)[C@](C)(O)C[C@@H](C)CN(C)[C@H](C)[C@@H](O)[C@]1(C)O	1 (≈ 1.34 µM)	0.12 (≈ 0.16 µM)	> 128	≥ 128	0.25 (≈ 0.334 µM)	0.03 (≈ 0.0401 µM)	0.25 (≈ 0.334 µM)	4 (≈ 5.34 µM)	256 (≈ 342 µM)
CC[C@@H]1OC(=O)[C@H](C)[C@@H](O[C@H]2C[C@@](C)(OC)[C@@H](OC(=O)NNC(=O)/C=C/c3ccccc3)[C@H](C)O2)[C@@H](C)[C@@H](O[C@@H]2O[C@H](C)C[C@H](N(C)C)[C@H]2O)[C@](C)(O)C[C@@H](C)CN(C)[C@H](C)[C@@H](OC(=O)NCc2ccc(OC)cc2)[C@]1(C)O	4 (≈ 3.64 µM)	4 (≈ 3.64 µM)	2 (≈ 1.82 µM)	32 (≈ 29.1 µM)	1 (≈ 0.909 µM)	0.25 (≈ 0.227 µM)	0.25 (≈ 0.227 µM)	0.25 (≈ 0.227 µM)	8 (≈ 7.27 µM)
CC[C@H]1OC(=O)[C@@H](C)[C@H](O[C@H]2C[C@@](C)(OC)[C@@H](OC(=O)NNC(=O)/C=C/c3ccccc3)[C@H](C)O2)[C@@H](C)[C@H](O[C@H]2O[C@@H](C)C[C@@H](N(C)C)[C@@H]2O)[C@@](C)(O)C[C@H](C)CN(C)[C@@H](C)[C@@H]2OC(=O)O[C@@]12C	8 (≈ 8.31 µM)	8 (≈ 8.31 µM)	8 (≈ 8.31 µM)	64 (≈ 66.4 µM)	8 (≈ 8.31 µM)	2 (≈ 2.08 µM)	0.25 (≈ 0.26 µM)	0.25 (≈ 0.26 µM)	4 (≈ 4.15 µM)
CC[C@H]1OC(=O)[C@@H](C)[C@H](O[C@H]2C[C@@](C)(OC)[C@@H](OC(=O)NNC(=O)/C=C/c3ccc(C#N)cc3)[C@H](C)O2)[C@@H](C)[C@H](O[C@H]2O[C@@H](C)C[C@@H](N(C)C)[C@@H]2O)[C@@](C)(O)C[C@H](C)CN(C)[C@@H](C)[C@@H]2OC(=O)O[C@@]12C	8 (≈ 8.1 µM)	8 (≈ 8.1 µM)	64 (≈ 64.8 µM)	≥ 128	4 (≈ 4.05 µM)	16 (≈ 16.2 µM)	0.5 (≈ 0.506 µM)	2 (≈ 2.02 µM)	64 (≈ 64.8 µM)
CC[C@H]1OC(=O)[C@@H](C)[C@H](O[C@@H]2C[C@](C)(OC)[C@H](OC(=O)NNC(=O)/C=C/c3ccc(OC)c(OC)c3)[C@@H](C)O2)[C@H](C)[C@H](O[C@H]2O[C@@H](C)C[C@@H](N(C)C)[C@@H]2O)[C@@](C)(O)C[C@H](C)CN(C)[C@@H](C)[C@H](OC(=O)NCc2ccc(OC)cc2)[C@@]1(C)O	4 (≈ 3.45 µM)	4 (≈ 3.45 µM)	2 (≈ 1.72 µM)	64 (≈ 55.2 µM)	2 (≈ 1.72 µM)	0.5 (≈ 0.431 µM)	0.5 (≈ 0.431 µM)	0.25 (≈ 0.215 µM)	8 (≈ 6.89 µM)
CC[C@H]1OC(=O)[C@@H](C)[C@H](O[C@@H]2C[C@](C)(OC)[C@H](OC(=O)NNC(=O)/C=C/c3ccc(Br)cc3)[C@@H](C)O2)[C@H](C)[C@H](O[C@H]2O[C@@H](C)C[C@@H](N(C)C)[C@@H]2O)[C@@](C)(O)C[C@H](C)CN(C)[C@@H](C)[C@H](OC(=O)NCc2ccccc2)[C@@]1(C)O	2 (≈ 1.74 µM)	2 (≈ 1.74 µM)	1 (≈ 0.87 µM)	16 (≈ 13.9 µM)	0.5 (≈ 0.435 µM)	0.25 (≈ 0.218 µM)	0.25 (≈ 0.218 µM)	0.12 (≈ 0.104 µM)	1 (≈ 0.87 µM)
CC[C@@H]1OC(=O)[C@H](C)[C@@H](O[C@H]2C[C@@](C)(OC)[C@@H](OC(=O)NNC(=O)/C=C/c3ccco3)[C@H](C)O2)[C@@H](C)[C@@H](O[C@@H]2O[C@H](C)C[C@H](N(C)C)[C@H]2O)[C@](C)(O)C[C@@H](C)CN(C)[C@H](C)[C@@H](OC(=O)NCc2ccccc2)[C@]1(C)O	4 (≈ 3.77 µM)	1 (≈ 0.943 µM)	4 (≈ 3.77 µM)	64 (≈ 60.4 µM)	1 (≈ 0.943 µM)	0.12 (≈ 0.113 µM)	0.25 (≈ 0.236 µM)	0.12 (≈ 0.113 µM)	8 (≈ 7.55 µM)
CC[C@H]1OC(=O)[C@@H](C)[C@H](O[C@H]2C[C@@](C)(OC)[C@@H](OC(=O)NNC(=O)/C=C/c3ccc(F)cc3)[C@H](C)O2)[C@@H](C)[C@H](O[C@H]2O[C@@H](C)C[C@@H](N(C)C)[C@@H]2O)[C@@](C)(O)C[C@H](C)CN(C)[C@@H](C)[C@@H]2OC(=O)O[C@@]12C	8 (≈ 8.15 µM)	16 (≈ 16.3 µM)	64 (≈ 65.2 µM)	64 (≈ 65.2 µM)	2 (≈ 2.04 µM)	16 (≈ 16.3 µM)	0.5 (≈ 0.51 µM)	2 (≈ 2.04 µM)	16 (≈ 16.3 µM)
